Assay results reported in ChEMBL document CHEMBL1137698, “Synthesis, spectral studies and in vitro antibacterial activity of steroidal thiosemicarbazone and their palladium (Pd (II)) complexes” (2009).
≈ marks a conversion by molar mass, not a printed value.

Experiments:
Escherichia coli [1] = assay: Antibacterial activity against Escherichia coli after 18 hrs by […]; type: functional
How it was run: (§1)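 MIC by tube macrodilution. Test compounds dissolved in DMSO, serially diluted to final […]. Each tube received 24 h old inoculum, standard inoculum […]. Incubated 18 h at 37 °C. MIC read visually as the lowest concentration preventing visible growth.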

Salmonella typhimurium [2] = assay: Antibacterial activity against Salmonella Typhimurium at 10 to 100 ug/mL after 18 hrs by disk diffusion method; type: functional, Salmonella enterica subsp. enterica serovar Typhimurium
How it was run: (§2)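 Disk diffusion. Bacteria were subcultured in BHI for 18 h at 37 °C, then suspended in saline to McFarland standard. The suspension was mixed with sterile antibiotic agar at 40 °C and poured into plates. Paper disks of 6.0 mm were placed on nutrient agar. DMSO stock was diluted to 10, 20, 25, 50 and 100 per mL and applied to the disks. A DMSO disk served as negative control. Inhibition zones in mm were read after 18 h at 36 °C.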

Salmonella typhimurium [3] = assay: Antibacterial activity against Salmonella Typhimurium after 18 hrs by […]; type: functional, Salmonella enterica subsp. enterica serovar Typhimurium; settings: Salmonella enterica; how it was run: as §1
Escherichia coli [4] = assay: Antibacterial activity against Escherichia coli at 10 to 100 ug/mL after 18 hrs by disk diffusion method; type: functional; how it was run: as §2
Staphylococcus aureus [5] = assay: Antibacterial activity against Staphylococcus aureus at 10 to 100 ug/mL after 18 hrs by disk diffusion method; type: functional; how it was run: as §2
Streptococcus pyogenes [6] = assay: Antibacterial activity against Streptococcus pyogenes after 18 hrs by […]; type: functional; how it was run: as §1
Streptococcus pyogenes [7] = assay: Antibacterial activity against Streptococcus pyogenes at 10 to 100 ug/mL after 18 hrs by disk diffusion method; type: functional; how it was run: as §2
Staphylococcus aureus [8] = assay: Antibacterial activity against Staphylococcus aureus after 18 hrs by […]; type: functional; how it was run: as §1
Staphylococcus aureus [9] = assay: Antibacterial activity against Staphylococcus aureus at 30 ug after 18 hrs by disk diffusion method; type: functional; settings: read-out: IZ
How it was run: (§3)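 Amoxicillin […] disk, positive control in disk diffusion. Bacteria were subcultured in BHI for 18 h at 37 °C and suspended in saline to McFarland standard. Seeded antibiotic agar was poured into plates and 6.0 mm paper disks placed. Inhibition zone in mm was read after 18 h at 36 °C.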

Streptococcus pyogenes [10] = assay: Antibacterial activity against Streptococcus pyogenes at 30 ug after 18 hrs by disk diffusion method; type: functional; settings: read-out: IZ; how it was run: as §3
Salmonella typhimurium [11] = assay: Antibacterial activity against Salmonella Typhimurium at 30 ug after 18 hrs by disk diffusion method; type: functional, Salmonella enterica subsp. enterica serovar Typhimurium; settings: Salmonella enterica, read-out: IZ; how it was run: as §3
Escherichia coli [12] = assay: Antibacterial activity against Escherichia coli at 30 ug after 18 hrs by disk diffusion method; type: functional; settings: read-out: IZ; how it was run: as §3

Row | SMILES | MIC (Escherichia coli [1]) | inhibition zone (IZ) (Salmonella typhimurium [2]) | MIC (Salmonella typhimurium [3]) | inhibition zone (IZ) (Escherichia coli [4]) | inhibition zone (IZ) (Staphylococcus aureus [5]) | MIC (Streptococcus pyogenes [6]) | inhibition zone (IZ) (Streptococcus pyogenes [7]) | MIC (Staphylococcus aureus [8]) | zone of inhibition at 30 µg/disc (Staphylococcus aureus [9]) | zone of inhibition at 30 µg/disc (Streptococcus pyogenes [10]) | zone of inhibition at 30 µg/disc (Salmonella typhimurium [11]) | zone of inhibition at 30 µg/disc (Escherichia coli [12])
1 | Cc1cccc(NC(=S)N/N=C2\CC[C@@]3(C)C(=CC[C@H]4[C@@H]5CC[C@H]([C@H](C)CCCC(C)C)[C@@]5(C)CC[C@@H]43)C2)c1 | 256 µg/mL (≈ 467 µM) | 10.6 mm | 128 µg/mL (≈ 234 µM) | 11.2 mm | 12.4 mm | 128 µg/mL (≈ 234 µM) | 10.6 mm | 128 µg/mL (≈ 234 µM) | – | – | – | –
2 | CC1(C)S[C@@H]2[C@H](NC(=O)[C@H](N)c3ccc(O)cc3)C(=O)N2[C@H]1C(=O)O [AMOXICILLIN] | 32 µg/mL (≈ 87.6 µM) | – | 32 µg/mL (≈ 87.6 µM) | – | – | 32 µg/mL (≈ 87.6 µM) | – | 32 µg/mL (≈ 87.6 µM) | 21 mm | 22.2 mm | 25.2 mm | 20 mm
3 | Cc1ccc(NC(=S)N/N=C2\CC[C@@]3(C)C(=CC[C@H]4[C@@H]5CC[C@H]([C@H](C)CCCC(C)C)[C@@]5(C)CC[C@@H]43)C2)cc1 | 128 µg/mL (≈ 234 µM) | 10.2 mm | 128 µg/mL (≈ 234 µM) | 10.2 mm | 12.6 mm | 256 µg/mL (≈ 467 µM) | 11.5 mm | 256 µg/mL (≈ 467 µM) | – | – | – | –
4 | Cc1ccccc1NC(=S)N/N=C1\CC[C@@]2(C)C(=CC[C@H]3[C@@H]4CC[C@H]([C@H](C)CCCC(C)C)[C@@]4(C)CC[C@@H]32)C1 | 128 µg/mL (≈ 234 µM) | 12.4 mm | 128 µg/mL (≈ 234 µM) | 14.2 mm | 14.2 mm | 64 µg/mL (≈ 117 µM) | 12.8 mm | 64 µg/mL (≈ 117 µM) | – | – | – | –
